Experimental data from different studies.
Lines come from different studies, so protocols differ.
Target: Calcium/calmodulin-dependent protein kinase type 1D (CAMK1D, Homo sapiens, UniProt Q8IU85)

| SMILES | read-out | action | technique | concentration | measurement | value |
| --- | --- | --- | --- | --- | --- | --- |
| c1ccc(CNc2nc(N3CCOc4ccccc43)nc3c2CCCC3)cc1 | target engagement in cells | inhibitor | chemoproteomics | 20 mM | inhibition | -2.2% |
| Cn1c2c(c3ccc(Cl)c(Cl)c31)C(C#N)C1(CCCC1)NC2=O (stereo not shown) | thermal stability |  | DSF | 10 µM | ΔTm | 0 °C |
| CCCOc1ccc(OC)c(F)c1C(=O)c1ccc(C(=O)N[C@@H]2CNC[C@H]2NC(=O)c2ccc3[nH]ncc3c2)cc1 | enzyme activity | inhibitor |  | 10 µM | remaining activity | 63% |
| CCS(=O)(=O)c1cc2cc(C[C@@](O)(CC(C)(C)c3ccc(F)cc3C(N)=O)C(F)(F)F)[nH]c2cn1 | cell-free assay |  | competition with immobilised ligand | 1 µM | remaining binding | 89% |
| Cc1ccc(Nc2nccc(N(C)c3ccc4c(C)n(C)nc4c3)n2)cc1S(N)(=O)=O | enzyme activity | inhibitor |  | 0.3 µM | inhibition | 18% |
| CCCS(=O)(=O)Nc1ccc(F)c(C(=O)c2c[nH]c3ncc(-c4ccc(Cl)cc4)cc23)c1F | enzyme activity | inhibitor |  | 1 µM | inhibition | < 10% |
| Cc1sc(C(=O)NC2COC2)cc1-n1cc(NC(=O)Nc2c(F)cccc2Cl)cn1 | enzyme activity | inhibitor |  | 10 µM | remaining activity | 105% |
| CCC1(CC)NC(=O)c2c(c3ccc(Cl)c(Cl)c3n2C)C1C#N (stereo not shown) | thermal stability |  | DSF | 10 µM | ΔTm | -0.2 °C |
| CN(CCCC(F)(F)F)c1nccc(-c2cnn3ncccc23)n1 | binding |  |  | 1 µM | remaining binding | 86% |
| Cn1c2c(Cl)c(Cl)ccc2c2cc[nH]c(=O)c21 | thermal stability |  | DSF | 10 µM | ΔTm | 1 °C |
| Cc1c(NC(=O)c2cc(C(N)=O)nc3cc(F)ccc23)c(C(F)(F)F)nn1Cc1ccc(C(C)(C)C)cc1 | cell-free assay |  | competition with immobilised ligand | 1 µM | remaining binding | 84% |
| O=C1c2ccccc2-c2n[nH]c3cccc1c23 | enzyme activity | inhibitor |  | 0.5 µM | activity vs control | 91.9% |
| CS(=O)(=O)c1cc(C2(NC(=O)c3cncc4c3cnn4-c3ccc(F)cc3)CC2)ccn1 | cell-free assay |  | competition with immobilised ligand | 1 µM | remaining binding | 90% |
| Cn1c2c(c3ccc(Cl)c(Cl)c31)C(C#N)C1(CCOCC1)NC2=O (stereo not shown) | thermal stability |  | DSF | 10 µM | ΔTm | -0.5 °C |
| Cc1cc(-n2nc(Cc3cc(F)cc(C(F)(F)F)c3)nc2C)ccc1C(N)=O | cell-free assay |  | competition with immobilised ligand | 1 µM | remaining binding | 96% |
| N#CCCc1ccc2c(c1)-c1[nH]c3ccc([N+](=O)[O-])cc3c1CC(=O)N2 | cell-free assay |  |  | 0.5 µM | remaining signal | 91.8% |

| SMILES | read-out | action | technique | concentration | measurement | value |
| --- | --- | --- | --- | --- | --- | --- |
| N#CC1c2c([nH]c3c(Cl)c(Cl)ccc23)C(=O)NC12CCCCC2 (racemic) | thermal stability |  | DSF | 10 µM | ΔTm | 0.7 °C |
| CNC(=O)c1cc(Oc2ccc(NC(=O)Nc3ccc(Cl)c(C(F)(F)F)c3)cc2)ccn1 | enzyme activity | inhibitor |  | 10 µM | inhibition | 22% |
| CC1(C)NC(=O)c2[nH]c3c(Cl)c(Cl)ccc3c2C1C#N (stereo not shown) | thermal stability |  | DSF | 10 µM | ΔTm | -0.6 °C |
| C[C@H](c1ccnc(Nc2nc3ccc(-c4cc(N(C)C)ncn4)cc3[nH]2)c1)N1CCN(C(=O)CC(F)(F)F)CC1 | cell-free assay |  | competition with immobilised ligand | 0.1 µM | remaining binding | 95% |
| Cc1ccc(NC(=O)c2ccc(C)c(C(F)(F)F)c2)cc1C#Cc1nn(C2CCC(O)CC2)c2ncnc(N)c12 (stereo not shown) | cell-free assay |  |  | 10 µM | remaining signal | 92% |
| CNCc1ccccc1-c1csc([C@H](C)Nc2nc(C)nc3cc(OC)c(OC)cc23)c1 | cell-free assay |  | competition with immobilised ligand | 1 µM | remaining binding | 100% |
| O=c1cc(-c2cccc3c2Sc2ccccc2S3)oc(N2CCOCC2)c1 | enzyme activity | inhibitor |  | 0.5 µM | remaining activity | 106% |
| CC(=O)N1CCC(c2ccc(C(=O)NC3=NCCN3)cc2C(F)(F)F)CC1 | cell-free assay |  | competition with immobilised ligand | 1 µM | remaining binding | 100% |
| Nc1nc(Nc2ccc(S(N)(=O)=O)cc2)nn1C(=O)c1c(F)cccc1F | cell-free assay |  |  | 0.5 µM | remaining signal | 97.7% |
| CC(C)(C)c1nc2c(s1)c1nc(N)ncc1c1ccc(NS(=O)(=O)c3c(F)cccc3F)c(F)c12 | enzyme activity | inhibitor | radiometric | 1 µM | remaining activity | 97% |
| COc1cc2ncnc(Nc3ccc(Oc4ccccc4)c(C)c3C)c2cc1OC | enzyme activity | inhibitor |  | 1 µM | inhibition | 1% |
| CCCCNc1ncc2c(-c3ccc(F)cc3)nn(C[C@H]3CC[C@H](N)CC3)c2n1 | target engagement in cells | inhibitor | chemoproteomics | 20 mM | inhibition | 5.9% |
| O=C(NC[C@@H]1[C@H]2CN(C(=O)OCc3cc(C(F)(F)F)cc(C(F)(F)F)c3)C[C@@H]12)c1ccc2[nH]nnc2c1 | cell-free assay |  | competition with immobilised ligand | 1 µM | remaining binding | 100% |
| CCN(CC)c1ccc(C2=NNC(=O)CC2C)cc1[N+](=O)[O-] (stereo not shown) | enzyme activity | inhibitor |  | 10 µM | remaining activity | 105% |
| CC(C)(O)[C@H]1CC[C@H](Nc2ccc3ncc(-c4cccc(C(F)(F)F)c4)n3n2)CC1 | enzyme activity | inhibitor |  | 1 µM | remaining activity | 83.7% |
